{
  "source": "paper PMC8849394",
  "about": "(Science Advances, 2022)",
  "key": {"[1]": {"target": "purified KIX domain of CREBBP (Mus musculus, UniProt P45481)", "sequence (P45481 585-672)": "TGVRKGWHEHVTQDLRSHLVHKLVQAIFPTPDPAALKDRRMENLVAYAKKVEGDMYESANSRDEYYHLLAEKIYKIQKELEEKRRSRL", "test": "FP assay, direct binding of fluorophore-labeled peptides to CREBBP KIX", "summary_of_the_method": "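CREBBP KIX domain (87 residues, 585-672) was expressed from pMAL-c5E in E. coli Rosetta (DE3) and purified by affinity then anion-exchange chromatography. FP probes were N-terminally FITC-labelled MYB peptide and rhodamine-labelled MLL peptide, each at 0.5 µM, in 50 mM Hepes (pH 7.5) with 50 mM NaCl. Plates were incubated 30 min in the dark at room temperature, then read for polarization.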"}, "[2]": {"target": "FITC-labeled MYB peptide (MYB25)", "test": "fluorescence polarisation"}, "mouse SCLC cells (RP-1)": {"system": "mouse SCLC cells (RP-1)", "test": "MTT cell viability, mouse SCLC cells RP-1", "format": "cell-based", "details": "RP-1, MTT, n = 3", "summary_of_the_method": "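Murine SCLC cells derived from Rb1/Trp53-mutant mouse lung tumors are grown in RPMI1640 with 10% bovine growth serum. Cells are seeded at 1×10^4 per well and treated with bromodomain- or HAT-domain-targeting test compounds. Over 0 to 4 or 6 days, MTT (0.5 mg/ml final) is added for 4 h at 37°C and OD is read at 590 nm, minus a vehicle blank. Triplicates; n = 3.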"}, "[3]": {"system": "human NSCLC (lung adenocarcinoma) cell lines", "test": "MTT cell viability / short-term proliferation, human NSCLC lines", "format": "cell-based", "details": "for growth of NSCLC cells under BRD/HAT inhibitors: MTT"}, "human SCLC cell lines [4]": {"system": "human SCLC cell lines", "test": "MTT cell viability / short-term proliferation, human SCLC lines", "format": "cell-based"}, "H209 SCLC cells": {"system": "H209 SCLC cells", "test": "RNA sequencing, GSEA and KEGG analysis, H209 cells", "format": "cell-based, human", "summary_of_the_method": "(§1)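 SCLC cells express M/M or M/M-5A peptide under a doxycycline-inducible promoter. mRNA is oligo(dT)-purified from 500 ng total RNA, and 100-bp single-end reads are sequenced on an Illumina NextSeq2000. Differential expression signatures come from comparing TPM between experimental and control groups. GSEA is run on the signature using Molecular Signatures Database v7.4 gene sets.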"}, "H524 SCLC cells": {"system": "H524 SCLC cells", "test": "RNA sequencing, GSEA and KEGG analysis, H524 cells", "format": "cell-based, human", "details": "H524, M/M vs M/M-5A", "summary_of_the_method": "as §1"}, "CREBBP": {"system": "CREBBP", "test": "Anti-FLAG immunoprecipitation/immunoblot for CREBBP in H524 cell extracts", "format": "cell-based, human", "details": "FLAG-tagged M/M, IP relative to input, n = 3", "summary_of_the_method": "(§2)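 H524 cells express FLAG-tagged M/M fusion peptide from a doxycycline-inducible promoter. Cells are lysed in RIPA (pH 8.0, with protease inhibitors). Lysates are immunoprecipitated with anti-FLAG or control IgG overnight at 4°C, then protein A/G agarose is added for 4 h at 4°C. Eluates are immunoblotted for FLAG, EP300 and CREBBP. IP band intensity is expressed relative to 5% input; n = 3; unpaired t test.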"}, "EP300": {"system": "EP300", "test": "Anti-FLAG immunoprecipitation/immunoblot for EP300 in H524 cell extracts", "format": "cell-based, human", "details": "FLAG-tagged M/M, IP relative to input, n = 3", "summary_of_the_method": "as §2"}, "[5]": {"target": "rhodamine-labeled MLL peptide (MLL25)", "test": "fluorescence polarisation"}, "[6]": {"system": "interaction between CREB1 and the KIX domain of CREBBP", "details": "cited from earlier work"}, "[7]": {"system": "human NSCLC (lung adenocarcinoma) cell lines", "test": "Soft agar colony formation, human NSCLC lines", "format": "cell-based", "details": "2 μM in DMSO; H1650 (fig. S8A); n = 3"}, "human SCLC cell lines [8]": {"system": "human SCLC cell lines", "test": "Soft agar colony formation, human SCLC lines", "format": "cell-based", "details": "2 μM in DMSO; H69, H209, H524; n = 3"}, "[9]": {"system": "interaction between CREB1 and the KIX domain of EP300", "details": "cited from earlier work"}, "A627D EP300 KIX": {"target": "A627D EP300 KIX (human, UniProt Q09472 565-652, A627D)", "sequence (Q09472 565-652 A627D)": "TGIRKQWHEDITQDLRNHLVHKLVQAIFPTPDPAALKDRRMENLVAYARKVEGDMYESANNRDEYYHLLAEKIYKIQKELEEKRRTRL", "test": "fluorescence polarisation"}, "EP300 KIX domain": {"target": "EP300 KIX domain (human, UniProt Q09472 565-652)", "sequence (Q09472 565-652)": "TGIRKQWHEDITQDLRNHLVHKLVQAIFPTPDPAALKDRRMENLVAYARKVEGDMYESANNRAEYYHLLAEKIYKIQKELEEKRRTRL", "test": "fluorescence polarisation"}},
  "note": "Ends that are not written are not given here. * marks the point of attachment. FITC = O=C1OC2(c3ccc(O)cc3Oc3cc(O)ccc32)c2ccc(NC(=S)*)cc21",
  "data": [
    {"molecule": "SDDGNILPSDIMDFVLKNTPSMQAL [MLL25]", "values": [
      {"measurement": "Kd", "setting": "[1]", "value": "94 ± 11", "unit": "µM"}
    ]},
    {"molecule": "D647A CREBBP KIX domain (from UniProt Q92793 585-672) (domain or fragment)", "values": [
      {"measurement": "Kd", "setting": "[2]", "value": 6.7, "unit": "µM"}
    ]},
    {"molecule": "COc1ccc(CCc2nc3cc(-c4c(C)noc4C)ccc3n2C[C@H](C)N2CCOCC2)cc1Cl", "note": "[SGC-CBP30]", "values": [
      {"measurement": "growth of mouse SCLC cells", "setting": "mouse SCLC cells (RP-1)", "value": "did not have any significant effect on the growth"},
      {"measurement": "growth of NSCLC cells under BRD/HAT inhibitors", "setting": "[3]; n = 3", "value": "dose-dependent effects on NSCLC lines"},
      {"measurement": "growth of human SCLC cells under BRD/HAT inhibitors", "setting": "human SCLC cell lines [4]; MTT, n = 3", "value": "either insignificant or modest"}
    ]},
    {"molecule": "CCC(=O)N1CCOc2c(cc(-c3ccc(OC)c(OC)c3)cc2OC[C@H]2CCCN(C)C2)C1", "note": "[I-CBP112]", "values": [
      {"measurement": "growth of mouse SCLC cells", "setting": "mouse SCLC cells (RP-1)", "value": "did not have any significant effect on the growth"},
      {"measurement": "growth of NSCLC cells under BRD/HAT inhibitors", "setting": "[3]; n = 3", "value": "dose-dependent effects on NSCLC lines"},
      {"measurement": "growth of human SCLC cells under BRD/HAT inhibitors", "setting": "human SCLC cell lines [4]; MTT, n = 3", "value": "either insignificant or modest"}
    ]},
    {"molecule": "H-SDDGNILPSDIMDFVLKNTPSMQALGESGGDEDPEKEKRIKELELLLMSTENELKGQQAL-OH [M/M]", "values": [
      {"measurement": "gene set enrichment (GSEA), TF target genes", "setting": "H209 SCLC cells; H209, M/M vs M/M-5A", "value": "significantly enriched in the gene sets related to MYB, ATF4, CREB1, and CREBP1/JUN targets"},
      {"measurement": "KEGG pathway small cell lung cancer", "setting": "H209 SCLC cells; M/M-expressing H209 vs M/M-5A", "value": "down-regulated in M/M-expressing H209 cells"},
      {"measurement": "gene set enrichment (GSEA), TF target genes", "setting": "H524 SCLC cells", "value": "significantly enriched in the gene sets related to MYB, ATF4, CREB1, and CREBP1/JUN targets"},
      {"measurement": "growth of lung adenocarcinoma cells, MTT", "setting": "[3]; doxycycline-inducible lentiviral expression of peptide, n = 3", "value": "did not detectably affect the growth of lung adenocarcinoma cell lines"},
      {"measurement": "binding to CREBBP in cells", "setting": "CREBBP", "value": "confirmed the binding of M/M to both EP300 and CREBBP"},
      {"measurement": "binding to EP300 in cells", "setting": "EP300", "value": "confirmed the binding of M/M to both EP300 and CREBBP"},
      {"measurement": "preference EP300 over CREBBP in cells", "setting": "EP300", "value": "bound preferentially to EP300 than to CREBBP"},
      {"measurement": "short-term proliferation of SCLC cells", "setting": "human SCLC cell lines [4]; doxycycline-inducible lentiviral expression of peptide, MTT, n = 3", "value": "inhibited the short-term proliferation"}
    ]},
    {"molecule": "CREBBP KIX domain (from UniProt Q92793 585-672) (domain or fragment)", "values": [
      {"measurement": "Kd", "setting": "[5]", "value": 94, "unit": "µM"},
      {"measurement": "Kd", "setting": "[2]", "value": 22, "unit": "µM"}
    ]},
    {"molecule": "CC1=NN(c2ccc(C(=O)O)cc2)C(=O)/C1=C\\c1ccc(-c2cc(C)c(C)cc2[N+](=O)[O-])o1", "note": "[C646]", "values": [
      {"measurement": "growth of mouse SCLC cells", "setting": "mouse SCLC cells (RP-1)", "value": "did not have any significant effect on the growth"},
      {"measurement": "growth of NSCLC cells under BRD/HAT inhibitors", "setting": "[3]; n = 3", "value": "dose-dependent effects on NSCLC lines"},
      {"measurement": "growth of human SCLC cells under BRD/HAT inhibitors", "setting": "human SCLC cell lines [4]; MTT, n = 3", "value": "either insignificant or modest"}
    ]},
    {"molecule": "O=C(Nc1ccc(Cl)cc1)c1cc2ccccc2cc1OP(=O)(O)O", "note": "[KG-501, 2-naphthol-AS-E-phosphate]", "values": [
      {"measurement": "inhibition of CREB1-CREBBP KIX interaction", "setting": "[6]", "value": "shown to inhibit the interaction between CREB1 and the KIX domains of EP300 and CREBBP"},
      {"measurement": "soft agar colony formation of NSCLC lines, KG-501", "setting": "[7]", "value": "did not have a significant effect on NSCLC cell lines"},
      {"measurement": "soft agar colony formation of SCLC lines, KG-501", "setting": "human SCLC cell lines [8]", "value": "inhibited the short-term growth of SCLC lines in culture and colony formation in soft agar"},
      {"measurement": "inhibition of CREB1-EP300 KIX interaction", "setting": "[9]", "value": "shown to inhibit the interaction between CREB1 and the KIX domains of EP300 and CREBBP"},
      {"measurement": "short-term growth of NSCLC lines, KG-501", "setting": "[3]; in culture", "value": "did not have a significant effect on NSCLC cell lines"},
      {"measurement": "short-term growth of SCLC lines, KG-501", "setting": "human SCLC cell lines [4]; in culture", "value": "inhibited the short-term growth of SCLC lines in culture"}
    ]},
    {"molecule": "{FITC}-KEKRIKELELLLMSTENELKGQQAL", "note": "[FITC-labeled MYB peptide (MYB25)]", "values": [
      {"measurement": "Kd", "setting": "A627D EP300 KIX", "value": "23 ± 6.2", "unit": "µM"},
      {"measurement": "Kd", "setting": "EP300 KIX domain", "value": "3.8 ± 0.2", "unit": "µM"}
    ]},
    {"molecule": "SDDGNILPSDIMDFVLKNTPSMQAL (also: rhodamine label)", "note": "[rhodamine-labeled MLL peptide (MLL25)]", "values": [
      {"measurement": "Kd", "setting": "A627D EP300 KIX", "value": "80 ± 8.5", "unit": "µM"},
      {"measurement": "Kd", "setting": "EP300 KIX domain", "value": "40 ± 14", "unit": "µM"}
    ]}
  ]
}
